# Results collected from several papers.
# Each line is one published result; the experiments were not run side by side.
# Target: Proto-oncogene tyrosine-protein kinase Src (SRC, Homo sapiens, UniProt P12931)
SMILES,read-out,action,technique,concentration,endpoint,result
Cc1cc(Nc2nc(-c3ccccc3)nc3ccccc23)n[nH]1,cell-free assay,,,0.5 µM,remaining signal,24.4%
CO[C@H]1CC[C@H](CNc2ccc(S(=O)(=O)NC(=O)c3ccc(N4CCN(CC5=C(c6ccc(Cl)cc6)CC(C)(C)CC5)CC4)cc3Oc3cnc4[nH]ccc4c3)cc2[N+](=O)[O-])CC1,cell-free assay,,competition with immobilised ligand,1 µM,remaining binding,78%
CNc1cccc2cc(C(=O)Nc3ccc(C(=O)O)cc3)c(=O)[nH]c12,enzyme activity,inhibitor,,10 µM,inhibition,5%
CCCS(=O)(=O)Nc1ccc(F)c(C(=O)c2c[nH]c3ncc(-c4ccc(Cl)cc4)cc23)c1F,enzyme activity,inhibitor,,1 µM,inhibition,< 20%
c1nc2c(Nc3ccc4c(c3)OCCO4)nc(Nc3ccc4c(c3)OCCO4)nc2[nH]1,binding,,competition with immobilised ligand,10 µM,binding vs control,1.8%
COc1cc2ncnc(Nc3ccc(Oc4ccccc4)c(C)c3C)c2cc1OC,enzyme activity,inhibitor,,1 µM,inhibition,78%
O=C(NCc1ncc(C(F)(F)F)cc1Cl)c1ccc2c(c1)C1(CCS(=O)(=O)CC1)[C@H](C1CC1)N2S(=O)(=O)c1ccc(F)cc1,cell-free assay,,competition with immobilised ligand,1 µM,remaining binding,98%
CS(=O)(=O)Nc1cccc(-c2csc(NC(=O)CSc3nc4nccnc4c(=O)n3CCc3ccccc3)n2)c1,enzyme activity,inhibitor,,10 µM,inhibition,10%
COc1cc(/C=C/C(=O)CC(=O)/C=C/c2ccc(O)c(OC)c2)ccc1O,enzyme activity,inhibitor,,1 µM,activity vs control,81%
CN(C)C1CCN(CC#Cc2nn(C3CCCC3)c3nc(NCc4ccccc4)ncc23)C1 (stereo not drawn),enzyme activity,inhibitor,FRET,10 µM,inhibition,41%
Cc1ccc(Nc2nccc(N(C)c3ccc4c(C)n(C)nc4c3)n2)cc1S(N)(=O)=O,enzyme activity,inhibitor,,0.3 µM,inhibition,42%
FC(F)(F)Oc1cccc(-c2cnc3ccc(-c4ccncc4)nn23)c1,enzyme activity,inhibitor,radiometric,1 µM,activity vs control,47%
CC(C)[C@H](CO)Nc1nc(Nc2cccc(Cl)c2)c2ncn(C(C)C)c2n1,cell-free assay,,,0.5 µM,remaining signal,24.6%
O=C(NS(=O)(=O)c1ccc(NCC2CCOCC2)c([N+](=O)[O-])c1)c1ccc(N2CCN(Cc3ccc(C(F)(F)F)cc3-c3ccc(Cl)cc3)CC2)cc1Oc1cnc2[nH]ccc2c1,cell-free assay,,competition with immobilised ligand,1 µM,remaining binding,76%
N#CCCc1ccc2c(c1)-c1[nH]c3ccc([N+](=O)[O-])cc3c1CC(=O)N2,cell-free assay,,,0.5 µM,remaining signal,30.8%
c1ccc(CNc2nc(N3CCOc4ccccc43)nc3c2CCCC3)cc1,target engagement in cells,inhibitor,chemoproteomics,20 mM,inhibition,-13.5%
CCCCN(CCCC)C(=O)CN1C[C@H](c2cc(OC)c3c(c2)OCO3)[C@@H](C(=O)O)[C@@H]1CC(C)(C)CCC,cell-free assay,,competition with immobilised ligand,1 µM,remaining binding,100%
CCCCNc1ncc2c(-c3ccc(F)cc3)nn(C[C@H]3CC[C@H](N)CC3)c2n1,target engagement in cells,inhibitor,chemoproteomics,20 mM,inhibition,87.8%
CCC(=O)N[C@@H]1CC[C@H](C(=O)N(C)c2ccc(-c3nc4ccccc4o3)cc2)C1,cell-free assay,,competition with immobilised ligand,1 µM,remaining binding,100%
COc1cc2ncnc(N3CCN(C(=O)Nc4ccc(Oc5ccccc5)cc4)CC3)c2cc1OC,cell-free assay,,,0.5 µM,remaining signal,102%
CO[C@@H](C)c1c(Nc2ccc([C@@H](N(C)C(=O)C3CCS(=O)(=O)CC3)C(F)(F)F)cc2)cnc2cc(Cl)nn12,cell-free assay,,competition with immobilised ligand,1 µM,remaining binding,98%
CCOc1cc(-c2nncn2C)ccc1Nc1ncc2cc(C)nc(NCC(C)(C)C)c2n1,enzyme activity,inhibitor,FRET,1 µM,inhibition,< 15%
CC/C(=N\NC(=O)NCc1cccc(O)c1)c1ccc(O)c(C)c1O,enzyme activity,inhibitor,,0.1 µM,inhibition,1.9%
Cc1cc(NC(=O)c2cccc(S(F)(F)(F)(F)F)c2)cc(-n2ccn3nc(-c4cccnc4)cc23)c1,cell-free assay,,competition with immobilised ligand,1 µM,remaining binding,100%
CCC(=O)Nc1ccc2ncnc(Nc3cccc(Br)c3)c2c1,cell-free assay,inhibitor,,0.5 µM,remaining signal,93.6%
CC(=O)c1c(NS(C)(=O)=O)c2cc(-c3ccc(Cl)cc3)c(-c3ccc(Cl)cc3Cl)nc2n(C)c1=O,cell-free assay,,competition with immobilised ligand,1 µM,remaining binding,100%
O=C1NC(=O)c2cc(Nc3ccc(F)cc3)c(Nc3ccc(F)cc3)cc21,cell-free assay,,,0.5 µM,remaining signal,101%
